Test results taken from ChEMBL document CHEMBL3627681, “Synthesis and biological evaluation of 1,3-diaryl pyrazole derivatives as potential antibacterial and anti-inflammatory agents” (2015).
Values after ≈ are worked out from the molar mass of the structure shown.

What was measured:
Salmonella typhimurium = experiment: Antibacterial activity against Salmonella typhimurium 2421 after 24 hrs by two-fold serial dilution method; assay type: functional, Salmonella enterica subsp. enterica serovar Typhimurium; settings: Salmonella enterica, 2421, 24 h
Method in brief: (§1)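 Broth microdilution in Mueller-Hinton broth over final concentrations of 64–0.5. Bacteria were grown to mid-log phase and diluted 1000-fold, then inoculated at 10⁵ CFU/mL. Compounds were dissolved in DMSO, with final DMSO at most 0.05%. Plates were incubated 24 h at 37 °C and growth read as absorbance at 650 nm. MIC is the concentration giving complete growth inhibition. Three independent runs.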

Streptococcus mutans = experiment: Antibacterial activity against Streptococcus mutans 3065 after 24 hrs by two-fold serial dilution method; assay type: functional; settings: Streptococcus mutans, 3065, 24 h; method in brief: as §1
Staphylococcus aureus [1] = experiment: Antibacterial activity against quinolone-resistant Staphylococcus aureus CCARM 3519 after 24 hrs by two-fold serial dilution method; assay type: functional; settings: CCARM 3519, 24 h
Method in brief: (§2)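 Broth microdilution in Mueller-Hinton broth. Bacteria grown to mid-log phase, diluted 1000-fold, and inoculated at 10⁵ CFU/mL. Test compounds in DMSO, final DMSO not above 0.05%, final concentrations 64-0.5 µg/mL. Incubation 24 h at 37 °C, growth read as absorbance at 650 nm. MIC taken as the lowest concentration giving complete growth inhibition. Run three times.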

Staphylococcus aureus [2] = experiment: Antibacterial activity against Staphylococcus aureus 209 after 24 hrs by two-fold serial dilution method; assay type: functional; settings: Staphylococcus aureus, 209, 24 h; method in brief: as §2
Staphylococcus aureus [3] = experiment: Antibacterial activity against Staphylococcus aureus RN4220 after 24 hrs by two-fold serial dilution method; assay type: functional; settings: RN4220, 24 h; method in brief: as §2
Escherichia coli [4] = experiment: Antibacterial activity against Escherichia coli CCARM 1356 after 24 hrs by two-fold serial dilution method; assay type: functional; settings: CCARM 1356, 24 h; method in brief: as §1
Staphylococcus aureus [5] = experiment: Antibacterial activity against methicillin-resistant Staphylococcus aureus CCARM 3167 after 24 hrs by two-fold serial dilution method; assay type: functional; settings: CCARM 3167, 24 h; method in brief: as §2
Staphylococcus aureus [6] = experiment: Antibacterial activity against Staphylococcus aureus 503 after 24 hrs by two-fold serial dilution method; assay type: functional; settings: Staphylococcus aureus, 503, 24 h; method in brief: as §2
Staphylococcus aureus [7] = experiment: Antibacterial activity against methicillin-resistant Staphylococcus aureus CCARM 3506 after 24 hrs by two-fold serial dilution method; assay type: functional; settings: CCARM 3506, 24 h; method in brief: as §2
Pseudomonas aeruginosa [8] = experiment: Antibacterial activity against Pseudomonas aeruginosa 2004 after 24 hrs by two-fold serial dilution method; assay type: functional; settings: Pseudomonas aeruginosa, 2004, 24 h; method in brief: as §1
Staphylococcus aureus [9] = experiment: Antibacterial activity against quinolone-resistant Staphylococcus aureus CCARM 3505 after 24 hrs by two-fold serial dilution method; assay type: functional; settings: CCARM 3505, 24 h; method in brief: as §2
Mus musculus = experiment: Antiinflammatory activity in mouse assessed as inhibition of xylene-induced ear edema at 50 mg/kg, ip administered 30 mins before xylene challenge relative to control; assay type: functional
Method in brief: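 Mice received compound freshly dissolved in DMSO, 50 mg/kg ip at 0.05 mL/20 g body weight; vehicle controls got DMSO alone. After 30 min, 20 µL xylene was applied to the right ear. After a further 30 min, 7 mm plugs were cut from treated and untreated ears and edema taken as their weight difference. Result is % edema reduction versus vehicle controls.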

Pseudomonas aeruginosa [10] = experiment: Antibacterial activity against Pseudomonas aeruginosa 2742 after 24 hrs by two-fold serial dilution method; assay type: functional; settings: Pseudomonas aeruginosa, 2742, 24 h; method in brief: as §1
Candida albicans = experiment: Antifungal activity against Candida albicans 7535 by two-fold serial dilution method; assay type: functional
Escherichia coli [11] = experiment: Antibacterial activity against Escherichia coli KCTC 1924 after 24 hrs by two-fold serial dilution method; assay type: functional; settings: KCTC 1924, 24 h; method in brief: as §1
Escherichia coli [12] = experiment: Ratio of moxifloxacin MIC to compound MIC for Escherichia coli CCARM 1356 after 24 hrs by two-fold serial dilution method; assay type: functional

SMILES | MIC (Salmonella typhimurium) [µg/mL] | MIC (Streptococcus mutans) [µg/mL] | MIC (Staphylococcus aureus [1]) [µg/mL] | MIC (Staphylococcus aureus [2]) [µg/mL] | MIC (Staphylococcus aureus [3]) [µg/mL] | MIC (Escherichia coli [4]) [µg/mL] | MIC (Staphylococcus aureus [5]) [µg/mL] | MIC (Staphylococcus aureus [6]) [µg/mL] | MIC (Staphylococcus aureus [7]) [µg/mL] | MIC (Pseudomonas aeruginosa [8]) [µg/mL] | MIC (Staphylococcus aureus [9]) [µg/mL] | inhibition in vivo at 50 mg/kg (Mus musculus) [%] | MIC (Pseudomonas aeruginosa [10]) [µg/mL] | MIC (Candida albicans) [µg/mL] | MIC (Escherichia coli [11]) [µg/mL] | Ratio (Escherichia coli [12])
N=C(N)N/N=C/c1cn(-c2ccc([N+](=O)[O-])cc2[N+](=O)[O-])nc1-c1ccccc1Cl | 8 (≈ 18.7 µM) | 16 (≈ 37.3 µM) | 8 (≈ 18.7 µM) | 8 (≈ 18.7 µM) | 4 (≈ 9.33 µM) | 16 (≈ 37.3 µM) | 4 (≈ 9.33 µM) | 4 (≈ 9.33 µM) | 4 (≈ 9.33 µM) | > 64 | 4 (≈ 9.33 µM) | 84.6 | > 64 | 2 (≈ 4.66 µM) | 4 (≈ 9.33 µM) | 
O=C(N/N=C/c1cn(-c2ccc([N+](=O)[O-])cc2[N+](=O)[O-])nc1-c1ccccc1Br)c1ccco1 | > 64 | > 64 | > 64 | > 64 | > 64 | > 64 | > 64 | > 64 | > 64 | > 64 | > 64 | 17.5 | > 64 | > 64 | > 64 | 
N=C(N)N/N=C/c1cn(-c2ccc([N+](=O)[O-])cc2[N+](=O)[O-])nc1-c1ccccc1Br | 16 (≈ 33.8 µM) | 16 (≈ 33.8 µM) | 8 (≈ 16.9 µM) | 8 (≈ 16.9 µM) | 4 (≈ 8.45 µM) | 16 (≈ 33.8 µM) | 4 (≈ 8.45 µM) | 4 (≈ 8.45 µM) | 4 (≈ 8.45 µM) | > 64 | 4 (≈ 8.45 µM) | 78.1 | > 64 | 2 (≈ 4.23 µM) | 4 (≈ 8.45 µM) | 
COc1cccc(-c2nn(-c3ccc([N+](=O)[O-])cc3[N+](=O)[O-])cc2/C=N/NC(=N)N)c1 | 8 (≈ 18.9 µM) | 8 (≈ 18.9 µM) | 4 (≈ 9.43 µM) | 4 (≈ 9.43 µM) | 4 (≈ 9.43 µM) | 8 (≈ 18.9 µM) | 4 (≈ 9.43 µM) | 4 (≈ 9.43 µM) | 2 (≈ 4.71 µM) | > 64 | 4 (≈ 9.43 µM) | 67.3 | > 64 | 2 (≈ 4.71 µM) | 4 (≈ 9.43 µM) | 16
CCC(C)n1ncn(-c2ccc(N3CCN(c4ccc(OCC5COC(Cn6cncn6)(c6ccc(Cl)cc6Cl)O5)cc4)CC3)cc2)c1=O (centres undefined) [ITRACONAZOLE] |  |  |  |  |  |  |  |  |  |  |  |  |  | 0.06 (≈ 0.085 µM) |  | 
N=C(N)N/N=C/c1cn(-c2ccc([N+](=O)[O-])cc2[N+](=O)[O-])nc1-c1ccccc1F | 16 (≈ 38.8 µM) | 16 (≈ 38.8 µM) | 8 (≈ 19.4 µM) | 8 (≈ 19.4 µM) | 8 (≈ 19.4 µM) | 16 (≈ 38.8 µM) | 8 (≈ 19.4 µM) | 8 (≈ 19.4 µM) | 4 (≈ 9.7 µM) | > 64 | 8 (≈ 19.4 µM) | 87.2 | > 64 | 4 (≈ 9.7 µM) | 8 (≈ 19.4 µM) | 
N=C(N)N/N=C/c1cn(-c2ccc([N+](=O)[O-])cc2[N+](=O)[O-])nc1-c1ccccc1 | 16 (≈ 40.6 µM) | 16 (≈ 40.6 µM) | 8 (≈ 20.3 µM) | 8 (≈ 20.3 µM) | 8 (≈ 20.3 µM) | 16 (≈ 40.6 µM) | 8 (≈ 20.3 µM) | 8 (≈ 20.3 µM) | 8 (≈ 20.3 µM) | > 64 | 8 (≈ 20.3 µM) | 86.9 | > 64 | 4 (≈ 10.1 µM) | 8 (≈ 20.3 µM) | 
Cc1ccc(-c2nn(-c3ccc([N+](=O)[O-])cc3[N+](=O)[O-])cc2/C=N/NC(=O)c2ccco2)cc1 | > 64 | > 64 | > 64 | > 64 | > 64 | > 64 | > 64 | > 64 | > 64 | > 64 | > 64 | 36 | > 64 | > 64 | > 64 | 
O=C(N/N=C/c1cn(-c2ccc([N+](=O)[O-])cc2[N+](=O)[O-])nc1-c1cccc(Cl)c1)c1ccco1 | > 64 | > 64 | > 64 | > 64 | > 64 | > 64 | > 64 | > 64 | > 64 | > 64 | > 64 | 26.2 | > 64 | > 64 | > 64 | 
N=C(N)N/N=C/c1cn(-c2ccccc2)nc1-c1ccc(Br)cc1 | > 64 | > 64 | 16 (≈ 41.7 µM) | 8 (≈ 20.9 µM) | 4 (≈ 10.4 µM) | > 64 | 8 (≈ 20.9 µM) | 4 (≈ 10.4 µM) | 4 (≈ 10.4 µM) | > 64 | 16 (≈ 41.7 µM) | 42.8 | > 64 | 4 (≈ 10.4 µM) | 8 (≈ 20.9 µM) | 
N=C(N)N/N=C/c1cn(-c2ccccc2)nc1-c1ccc(Cl)cc1 | > 64 | > 64 | > 64 | > 64 | 16 (≈ 47.2 µM) | > 64 | > 64 | > 64 | > 64 | > 64 | > 64 | 46 | > 64 | > 64 | > 64 | 
COc1c(N2C[C@@H]3CCCN[C@@H]3C2)c(F)cc2c(=O)c(C(=O)O)cn(C3CC3)c12 [MOXIFLOXACIN] | 0.5 (≈ 1.25 µM) | 0.25 (≈ 0.623 µM) | 4 (≈ 9.96 µM) |  | 0.25 (≈ 0.623 µM) | 128 (≈ 319 µM) |  | 2 (≈ 4.98 µM) |  | 2 (≈ 4.98 µM) |  |  |  | 0.5 (≈ 1.25 µM) |  | 
COc1c(N2CCNC(C)C2)c(F)cc2c(=O)c(C(=O)O)cn(C3CC3)c12 (centres undefined) [GATIFLOXACIN] | 0.5 (≈ 1.33 µM) | 0.5 (≈ 1.33 µM) | 4 (≈ 10.7 µM) | 2 (≈ 5.33 µM) | 0.25 (≈ 0.666 µM) | 16 (≈ 42.6 µM) | 2 (≈ 5.33 µM) | 2 (≈ 5.33 µM) | 2 (≈ 5.33 µM) | 1 (≈ 2.66 µM) | 8 (≈ 21.3 µM) |  | 1 (≈ 2.66 µM) | 0.5 (≈ 1.33 µM) | 2 (≈ 5.33 µM) | 
O=C(N/N=C/c1cn(-c2ccc([N+](=O)[O-])cc2[N+](=O)[O-])nc1-c1cccc(Br)c1)c1ccco1 | > 64 | > 64 | > 64 | > 64 | > 64 | > 64 | > 64 | > 64 | > 64 | > 64 | > 64 | 25.3 | > 64 | > 64 | > 64 | 
O=C(N/N=C/c1cn(-c2ccc([N+](=O)[O-])cc2[N+](=O)[O-])nc1-c1ccccc1F)c1ccco1 | > 64 | > 64 | > 64 | > 64 | > 64 | > 64 | > 64 | > 64 | > 64 | > 64 | > 64 | 28 | > 64 | > 64 | > 64 | 
OC(Cn1cncn1)(Cn1cncn1)c1ccc(F)cc1F [FLUCONAZOLE] |  |  |  |  |  |  |  |  |  |  |  |  |  | 1 (≈ 3.27 µM) |  | 
Cc1onc(-c2ccccc2)c1C(=O)N[C@@H]1C(=O)N2[C@@H]1SC(C)(C)[C@@H]2C(=O)O [OXACILLIN] |  |  | 1 (≈ 2.49 µM) |  |  |  | > 64 |  | > 64 |  | 1 (≈ 2.49 µM) |  |  |  |  | 
CC(C)Cc1ccc(C(C)C(=O)O)cc1 (centres undefined) [IBUPROFEN] |  |  |  |  |  |  |  |  |  |  |  | 29.6 |  |  |  | 
CCn1cc(C(=O)O)c(=O)c2cc(F)c(N3CCNCC3)cc21 [NORFLOXACIN] |  |  | > 64 |  |  |  | 8 (≈ 25.1 µM) |  | 4 (≈ 12.5 µM) |  | > 64 |  |  |  |  | 
N=C(N)N/N=C/c1cn(-c2ccccc2)nc1-c1ccc(F)cc1 | > 64 | > 64 | 16 (≈ 49.6 µM) | 8 (≈ 24.8 µM) | 8 (≈ 24.8 µM) | > 64 | 8 (≈ 24.8 µM) | 16 (≈ 49.6 µM) | 8 (≈ 24.8 µM) | > 64 | 16 (≈ 49.6 µM) | 61.4 | > 64 | 8 (≈ 24.8 µM) | 8 (≈ 24.8 µM) | 
N=C(N)N/N=C/c1cn(-c2ccc([N+](=O)[O-])cc2[N+](=O)[O-])nc1-c1ccccc1[N+](=O)[O-] | 32 (≈ 72.8 µM) | 32 (≈ 72.8 µM) | 32 (≈ 72.8 µM) | 32 (≈ 72.8 µM) | 16 (≈ 36.4 µM) | 32 (≈ 72.8 µM) | 16 (≈ 36.4 µM) | 16 (≈ 36.4 µM) | 8 (≈ 18.2 µM) | > 64 | 16 (≈ 36.4 µM) | 58.3 | > 64 | 8 (≈ 18.2 µM) | 16 (≈ 36.4 µM) | 
